Measured values published in ChEMBL document CHEMBL1141169, “Discovery of 5-arylsulfonamido-3-(pyrrolidin-2-ylmethyl)-1H-indole derivatives as potent, selective 5-HT6 receptor agonists and antagonists” (J Med Chem, 2005).

What was measured:
[1] = target: T1, 5-hydroxytryptamine receptor 6 (Homo sapiens, UniProt P50406); assay: Inhibition of [3H]LSD binding to human 5-hydroxytryptamine 6 receptor expressed in HeLa cells; format: cell-based
Outline: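 Competition binding against [3H]-LSD on cloned human 5-HT6 receptors stably expressed in HeLa cells. Ki determined in triplicate; single-point lines are % inhibition at 1000 nM.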

[2] = target: T1, 5-hydroxytryptamine receptor 6; assay: Maximum percentage agonism of cAMP production in HeLa cells expressing human 5-hydroxytryptamine 6 receptor; format: functional, cell-based
Outline: (§1)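 cAMP production read out across a range of ligand concentrations in HeLa cells stably transfected with the human 5-HT6 receptor, ligand given alone as agonist. EC50 and Emax each determined in triplicate.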

[3] = target: T1, 5-hydroxytryptamine receptor 6; assay: Effective agonist concentration in cAMP release assay in HeLa cells expressing human 5-hydroxytryptamine 6 receptor; format: functional, cell-based; outline: as §1
[4] = target: T1, 5-hydroxytryptamine receptor 6; assay: Inhibition of 5-HT stimulated cAMP production in HeLa cells expressing human 5-hydroxytryptamine 6 receptor; format: functional, cell-based
Outline: (§2)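 Antagonist mode: cAMP production in HeLa cells stably transfected with the human 5-HT6 receptor was stimulated with 5-HT, and inhibition was measured across a range of ligand concentrations. IC50 and Imax each determined in triplicate.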

[5] = target: T1, 5-hydroxytryptamine receptor 6; assay: Maximum percentage inhibition of 5-HT stimulated cAMP production in HeLa cells expressing 5-hydroxytryptamine 6 receptor; format: functional, cell-based; outline: as §2

T1 sequence (P50406 whole entry): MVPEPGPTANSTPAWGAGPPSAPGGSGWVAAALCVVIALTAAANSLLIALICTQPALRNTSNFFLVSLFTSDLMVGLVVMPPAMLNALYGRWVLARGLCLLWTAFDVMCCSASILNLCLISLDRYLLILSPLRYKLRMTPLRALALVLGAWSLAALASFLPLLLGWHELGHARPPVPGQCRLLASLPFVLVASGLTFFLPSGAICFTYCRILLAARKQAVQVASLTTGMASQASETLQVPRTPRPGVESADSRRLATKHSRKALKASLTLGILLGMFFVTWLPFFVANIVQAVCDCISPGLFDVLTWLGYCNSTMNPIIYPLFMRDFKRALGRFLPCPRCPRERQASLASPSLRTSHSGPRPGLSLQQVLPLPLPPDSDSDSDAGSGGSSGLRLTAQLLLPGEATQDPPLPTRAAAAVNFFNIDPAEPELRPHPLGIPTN

For `CN1CCC[C@@H]1Cc1c[nH]c2ccc(NS(=O)(=O)c3cccc(C(F)(F)F)c3)cc12`, which Ki [1] is on record?
The Ki was 1 nM.

What about the Emax [2] of the same molecule?
Its Emax is 90%.

And the EC50 [3]?
The EC50 was 3.2 nM.

Which Ki [1] does the source give for `Cc1ccc(S(=O)(=O)Nc2ccc3[nH]cc(C[C@H]4CCCN4)c3c2)cc1` here?
The Ki was 4 nM.

Which results are given for `Cc1ccc(S(=O)(=O)Nc2ccc3[nH]cc(C[C@H]4CCCN4C)c3c2)cc1`?
Ki [1]: 1 nM; Emax [2]: 79%; EC50 [3]: 1.3 nM

Which IC50 [4] does the source give for `CN1CCC[C@H]1Cc1c[nH]c2ccc(NS(=O)(=O)c3ccccc3Br)cc12` here?
The IC50 was 0.8 nM.

What about the Imax [5] of the same molecule?
The Imax was 75%.

And the Ki [1]?
Its Ki is 5 nM.

Which results are given for `Cc1c(S(=O)(=O)Nc2ccc3[nH]cc(C[C@@H]4CCCN4C)c3c2)sc2ccc(Cl)cc12`?
IC50 [4]: 1.1 nM; Imax [5]: 91%; Ki [1]: 2 nM

With `CN1CCC[C@@H]1Cc1c[nH]c2ccc(NS(=O)(=O)c3ccc(OC(F)(F)F)cc3)cc12` as the molecule, how does the Ki [1] read?
The Ki was 1 nM.

And the Emax [2]?
The Emax was 94%.

What about the EC50 [3] of the same molecule?
The EC50 was 2.9 nM.

With `CN1CCC[C@@H]1Cc1c[nH]c2ccc(NS(=O)(=O)c3ccccc3)cc12` as the molecule, how does the Ki [1] read?
The Ki was 1 nM.

`O=S(=O)(Nc1ccc2[nH]cc(C[C@H]3CCCN3)c2c1)c1ccc(Cl)cc1` was tested. Which Ki [1] did it give?
Its Ki is 3 nM.

What about the Emax [2] of the same molecule?
The Emax was 99%.

What about the EC50 [3] of the same molecule?
Its EC50 is 4.5 nM.

With `O=S(=O)(Nc1ccc2[nH]cc(C[C@@H]3CCCN3)c2c1)c1cccc(Cl)c1` as the molecule, how does the Ki [1] read?
The Ki was 36 nM.

For `O=S(=O)(Nc1ccc2[nH]cc(C[C@H]3CCCN3)c2c1)c1ccc(F)cc1`, which Ki [1] is on record?
Its Ki is 4 nM.

For `O=S(=O)(Nc1ccc2[nH]cc(C[C@H]3CCCN3)c2c1)c1ccc(I)cc1`, which Ki [1] is on record?
Its Ki is 1 nM.

With `CN1CCC[C@H]1Cc1c[nH]c2ccc(NS(=O)(=O)c3ccc4ccccc4c3)cc12` as the molecule, how does the IC50 [4] read?
The IC50 was 10.4 nM.

What about the Imax [5] of the same molecule?
The Imax was 95%.

What about the Ki [1] of the same molecule?
Its Ki is 1 nM.

With `CN1CCC[C@@H]1Cc1c[nH]c2ccc(NS(=O)(=O)c3ccc4ccccc4c3)cc12` as the molecule, how does the Ki [1] read?
Its Ki is 1 nM.

For `CC(C)c1ccc(S(=O)(=O)Nc2ccc3[nH]cc(C[C@H]4CCCN4)c3c2)cc1`, which Ki [1] is on record?
Its Ki is 1 nM.

With `CN1CCC[C@@H]1Cc1c[nH]c2ccc(NS(=O)(=O)c3ccc(C(F)(F)F)cc3)cc12` as the molecule, how does the Ki [1] read?
The Ki was 0.4 nM.

What about the Emax [2] of the same molecule?
Its Emax is 85%.

And the EC50 [3]?
Its EC50 is 4.5 nM.

How did the IC50 [4] turn out when `CN1CCC[C@H]1Cc1c[nH]c2ccc(NS(=O)(=O)c3cccc(C(F)(F)F)c3)cc12` was run?
The IC50 was 14.1 nM.

And the Imax [5]?
The Imax was 78%.

What about the Ki [1] of the same molecule?
Its Ki is 12 nM.

With `CC(C)c1ccc(S(=O)(=O)Nc2ccc3[nH]cc(C[C@H]4CCCN4C)c3c2)cc1` as the molecule, how does the Ki [1] read?
The Ki was 1 nM.

Which Ki [1] does the source give for `COc1ccc(S(=O)(=O)Nc2ccc3[nH]cc(C[C@@H]4CCCN4C)c3c2)cc1` here?
The Ki was 34 nM.

For `CN1CCC[C@H]1Cc1c[nH]c2ccc(NS(=O)(=O)c3ccc(F)cc3Cl)cc12`, which Ki [1] is on record?
Its Ki is 35 nM.

For `O=S(=O)(Nc1ccc2[nH]cc(C[C@@H]3CCCN3)c2c1)c1ccc(Br)cc1`, which Ki [1] is on record?
Its Ki is 57 nM.

With `CN1CCC[C@H]1Cc1c[nH]c2ccc(NS(=O)(=O)c3ccc(Cl)c(Cl)c3)cc12` as the molecule, how does the Ki [1] read?
Its Ki is 7 nM.

For `CN1CCC[C@H]1Cc1c[nH]c2ccc(NS(=O)(=O)c3ccccc3)cc12`, which Ki [1] is on record?
The Ki was 16 nM.

With `O=S(=O)(Nc1ccc2[nH]cc(C[C@H]3CCCN3)c2c1)c1cccc(C(F)(F)F)c1` as the molecule, how does the Ki [1] read?
The Ki was 4 nM.

What about the Emax [2] of the same molecule?
Its Emax is 77%.

And the EC50 [3]?
Its EC50 is 5.8 nM.

Which results are given for `CN1CCC[C@H]1Cc1c[nH]c2ccc(NS(=O)(=O)c3ccc(Br)cc3)cc12`?
IC50 [4]: 1.6 nM; Imax [5]: 85%; Ki [1]: 9 nM

For `O=S(=O)(Nc1ccc2[nH]cc(C[C@H]3CCCN3)c2c1)c1ccccc1`, which Ki [1] is on record?
Its Ki is 4 nM.

And the Emax [2]?
Its Emax is 73%.

What about the EC50 [3] of the same molecule?
Its EC50 is 1.4 nM.

How did the IC50 [4] turn out when `CN1CCC[C@H]1Cc1c[nH]c2ccc(NS(=O)(=O)c3ccc(C(F)(F)F)cc3)cc12` was run?
The IC50 was 21.6 nM.

And the Imax [5]?
Its Imax is 78%.

What about the Ki [1] of the same molecule?
Its Ki is 10 nM.

For `O=S(=O)(Nc1ccc2[nH]cc(C[C@H]3CCCN3)c2c1)c1ccc(OC(F)(F)F)cc1`, which Ki [1] is on record?
Its Ki is 5 nM.

What about the Emax [2] of the same molecule?
Its Emax is 86%.

What about the EC50 [3] of the same molecule?
Its EC50 is 4.2 nM.

With `O=S(=O)(Nc1ccc2[nH]cc(C[C@@H]3CCCN3)c2c1)c1ccc(F)cc1F` as the molecule, how does the Ki [1] read?
The Ki was 131 nM.

What does the source list for `CN1CCC[C@@H]1Cc1c[nH]c2ccc(NS(=O)(=O)c3ccccc3F)cc12`?
Ki [1]: 1 nM; Emax [2]: 91%; EC50 [3]: 1.3 nM

Which Ki [1] does the source give for `Cc1noc(C)c1S(=O)(=O)Nc1ccc2[nH]cc(C[C@H]3CCCN3C)c2c1` here?
The Ki was 1 nM.

What about the Emax [2] of the same molecule?
Its Emax is 77%.

What about the EC50 [3] of the same molecule?
Its EC50 is 0.8 nM.

`O=S(=O)(Nc1ccc2[nH]cc(C[C@H]3CCCN3)c2c1)c1ccc(F)cc1Cl` was tested. Which Ki [1] did it give?
The Ki was 9 nM.

For `CN1CCC[C@H]1Cc1c[nH]c2ccc(NS(=O)(=O)c3ccccc3Cl)cc12`, which Ki [1] is on record?
The Ki was 22 nM.

With `O=S(=O)(Nc1ccc2[nH]cc(C[C@H]3CCCN3)c2c1)c1ccc(F)cc1F` as the molecule, how does the Ki [1] read?
Its Ki is 8 nM.

And the Emax [2]?
The Emax was 78%.

And the EC50 [3]?
Its EC50 is 5.2 nM.

Which Ki [1] does the source give for `COc1ccc(S(=O)(=O)Nc2ccc3[nH]cc(C[C@H]4CCCN4C)c3c2)cc1` here?
The Ki was 1 nM.

And the Emax [2]?
Its Emax is 83%.

What about the EC50 [3] of the same molecule?
Its EC50 is 2.2 nM.

With `CN1CCC[C@@H]1Cc1c[nH]c2ccc(NS(=O)(=O)c3ccc(I)cc3)cc12` as the molecule, how does the Ki [1] read?
Its Ki is 0.3 nM.

And the Emax [2]?
The Emax was 72%.

And the EC50 [3]?
The EC50 was 2.7 nM.

How did the IC50 [4] turn out when `CN1CCC[C@H]1Cc1c[nH]c2ccc(NS(=O)(=O)c3ccc(OC(F)(F)F)cc3)cc12` was run?
The IC50 was 25.8 nM.

What about the Imax [5] of the same molecule?
The Imax was 85%.

What about the Ki [1] of the same molecule?
The Ki was 8 nM.

What about the Emax [2] of the same molecule?
Its Emax is 68%.

And the EC50 [3]?
The EC50 was 180 nM.

How did the Ki [1] turn out when `O=S(=O)(Nc1ccc2[nH]cc(C[C@H]3CCCN3)c2c1)c1ccccc1F` was run?
The Ki was 4 nM.

For `COc1ccc(Cl)cc1S(=O)(=O)Nc1ccc2[nH]cc(C[C@@H]3CCCN3C)c2c1`, which Ki [1] is on record?
The Ki was 24 nM.

With `CC(C)c1ccc(S(=O)(=O)Nc2ccc3[nH]cc(C[C@@H]4CCCN4C)c3c2)cc1` as the molecule, how does the IC50 [4] read?
The IC50 was 21.1 nM.

And the Imax [5]?
Its Imax is 76%.

And the Ki [1]?
The Ki was 3 nM.

For `CN1CCC[C@@H]1Cc1c[nH]c2ccc(NS(=O)(=O)c3ccc(F)cc3)cc12`, which Ki [1] is on record?
Its Ki is 1 nM.

And the Emax [2]?
Its Emax is 85%.

And the EC50 [3]?
Its EC50 is 1.1 nM.

Which Ki [1] does the source give for `CN1CCC[C@H]1Cc1c[nH]c2ccc(NS(=O)(=O)c3cccc(Cl)c3)cc12` here?
Its Ki is 11 nM.

For `O=S(=O)(Nc1ccc2[nH]cc(C[C@H]3CCCN3)c2c1)c1ccc(Br)cc1`, which Ki [1] is on record?
Its Ki is 3 nM.

Which Ki [1] does the source give for `O=S(=O)(Nc1ccc2[nH]cc(C[C@H]3CCCN3)c2c1)c1cccc(Cl)c1` here?
The Ki was 2 nM.

And the Emax [2]?
The Emax was 92%.

What about the EC50 [3] of the same molecule?
The EC50 was 1 nM.

For `O=S(=O)(Nc1ccc2[nH]cc(C[C@H]3CCCN3)c2c1)c1ccc(Cl)c(Cl)c1`, which Ki [1] is on record?
The Ki was 3 nM.

Which Ki [1] does the source give for `CN1CCC[C@@H]1Cc1c[nH]c2ccc(NS(=O)(=O)c3ccc(Cl)c(Cl)c3)cc12` here?
The Ki was 1 nM.
